Calls of active or inactive are those of the source. The rule behind the calls is not given here.
Assays:
K562 [1] = experiment: Induction of apoptosis in human K562 cells assessed as total necrotic cells by Annexin V-FITC/propidium iodide staining based flow cytometry (reference value: 0.23%); type: functional
K562 [2] = experiment: Cytotoxicity against human K562 cells assessed as reduction in cell viability after 72 hrs by MTT assay; type: functional, cell-based; settings: K562, 72 h
K562 [3] = experiment: Induction of apoptosis in human K562 cells assessed as specific necrosis by Annexin V-FITC/propidium iodide staining based flow cytometry; type: functional; parameters: concentration or dose not given beside the values
K562 [4] = experiment: Cell cycle arrest in human K562 cells assessed as total cell levels at S phase at IC50 after 72 hrs by propidium iodide staining based flow cytometry (reference value: 36.49%); type: functional
K562 [5] = experiment: Induction of apoptosis in human K562 cells assessed as increase in Bax expression level by Western blot analysis; type: functional, cell-based
Outline: (§1)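 Western blot of treated K562 cells for Bcl-2, Bax, activated caspase 3 and cleaved PARP (85 kDa fragment). Blots developed by ECL, with band expression quantified by densitometry against an untreated control sample.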

K562 [6] = experiment: Induction of apoptosis in human K562 cells assessed as total early apoptotic cells by Annexin V-FITC/propidium iodide staining based flow cytometry (reference value: 3.07%); type: functional
K562 [7] = experiment: Cell cycle arrest in human K562 cells assessed as accumulation at G0/G1 phase at IC50 after 72 hrs by propidium iodide staining based flow cytometry (reference value: 38.48%); type: functional
K562 [8] = experiment: Cell cycle arrest in human K562 cells assessed as accumulation at S phase at IC50 after 72 hrs by propidium iodide staining based flow cytometry (reference value: 41.03%); type: functional
MDA-MB-231 = experiment: Cytotoxicity against human MDA-MB-231 cells assessed as reduction in cell viability after 72 hrs by MTT assay; type: functional, cell-based; settings: MDA-MB-231, 72 h
HeLa = experiment: Cytotoxicity against human HeLa cells assessed as reduction in cell viability after 72 hrs by MTT assay; type: functional, cell-based
K562 [9] = experiment: Induction of apoptosis in human K562 cells assessed as gated necrotic cells by Annexin V-FITC/propidium iodide staining based flow cytometry (reference value: 0.24%); type: functional
K562 [10] = experiment: Induction of apoptosis in human K562 cells assessed as gated late apoptotic cells by Annexin V-FITC/propidium iodide staining based flow cytometry (reference value: 0.88%); type: functional
K562 [11] = experiment: Cell cycle arrest in human K562 cells assessed as total cell levels at M4 phase at IC50 after 72 hrs by propidium iodide staining based flow cytometry (reference value: 0.50%); type: functional
HL-60 = experiment: Cytotoxicity against human HL60 cells assessed as reduction in cell viability after 72 hrs by MTT assay; type: functional, cell-based; settings: HL-60, 72 h
K562 [12] = experiment: Induction of apoptosis in human K562 cells assessed as gated viable cells by Annexin V-FITC/propidium iodide staining based flow cytometry (reference value: 95.78%); type: functional
MRC5 = experiment: Cytotoxicity against human MRC5 cells assessed as reduction in cell viability after 72 hrs by MTT assay; type: cell-based; settings: MRC5, 72 h
K562 [13] = experiment: Induction of apoptosis in human K562 cells assessed as specific apoptosis by Annexin V-FITC/propidium iodide staining based flow cytometry; type: functional; parameters: concentration or dose not given beside the values
A549 = experiment: Cytotoxicity against human A549 cells assessed as reduction in cell viability after 72 hrs by MTT assay; type: functional, cell-based; settings: A549, 72 h
K562 [14] = experiment: Induction of apoptosis in human K562 cells assessed as total late apoptotic cells by Annexin V-FITC/propidium iodide staining based flow cytometry (reference value: 0.77%); type: functional
K562 [15] = experiment: Cell cycle arrest in human K562 cells assessed as accumulation at sub G1 phase at IC50 after 72 hrs by propidium iodide staining based flow cytometry (reference value: 1.48%); type: functional
Jurkat = experiment: Cytotoxicity against human Jurkat cells assessed as reduction in cell viability after 72 hrs by MTT assay; type: functional, cell-based
MCF7 = experiment: Cytotoxicity against human MCF7 cells assessed as reduction in cell viability after 72 hrs by MTT assay; type: functional, cell-based; settings: MCF7, 72 h
K562 [16] = experiment: Induction of apoptosis in human K562 cells assessed as gated early apoptotic cells by Annexin V-FITC/propidium iodide staining based flow cytometry (reference value: 3.18%); type: functional
K562 [17] = experiment: Cell cycle arrest in human K562 cells assessed as accumulation at G2/M phase at IC50 after 72 hrs by propidium iodide staining based flow cytometry (reference value: 19.01%); type: functional
K562 [18] = experiment: Cell cycle arrest in human K562 cells assessed as total cell levels at G0/G1 phase at IC50 after 72 hrs by propidium iodide staining based flow cytometry (reference value: 39.97%); type: functional
K562 [19] = experiment: Induction of apoptosis in human K562 cells assessed as decrease in Bcl-2 expression level by Western blot analysis; type: functional, cell-based; outline: as §1
K562 [20] = experiment: Induction of apoptosis in human K562 cells assessed as total viable cells by Annexin V-FITC/propidium iodide staining based flow cytometry (reference value: 92.45%); type: functional
Raji = experiment: Cytotoxicity against human Raji cells assessed as reduction in cell viability after 72 hrs by MTT assay; type: functional, cell-based
K562 [21] = experiment: Cell cycle arrest in human K562 cells assessed as total cell levels at G2/M phase at IC50 after 72 hrs by propidium iodide staining based flow cytometry (reference value: 14.31%); type: functional

SMILES	Activity (K562 [1])	IC50 (K562 [2])	Activity (K562 [3])	Activity (K562 [4])	Activity (K562 [5])	Activity (K562 [6])	Activity (K562 [7])	Activity (K562 [8])	IC50 (MDA-MB-231)	IC50 (HeLa)	Activity (K562 [9])	Activity (K562 [10])	Activity (K562 [11])	IC50 (HL-60)	Activity (K562 [12])	IC50 (MRC5)	Activity (K562 [13])	IC50 (A549)	Activity (K562 [14])	Activity (K562 [15])	also measured
O=C1C=C[C@]2(C[C@H](OC(=O)/C=C/c3ccccc3)[C@@H](c3ccccc3)O2)O1	0.05%	20.7 µM	4.06%	28.7%	Active	59.12%	16.04%	31.55%	5.45 µM	1.15 µM	0.09%	4.92%	25.37%	10 µM	15.88%	> 100 µM	83.35%	14.6 µM	3.27%	28.63%	IC50 (Jurkat): 0.21 µM; IC50 (MCF7): 1.65 µM; Activity (K562 [16]): 79.11%; Activity (K562 [17]): 23.78%; Activity (K562 [18]): 14.21%; Activity (K562 [19]): Active; Activity (K562 [20]): 3.9%; IC50 (Raji): 6.68 µM; Activity (K562 [21]): 21.08%
COc1ccc(/C=C/C(=O)O[C@H]2C[C@]3(C=CC(=O)O3)O[C@H]2c2ccccc2)cc1	0.36%	12.8 µM	3.76%	24.97%	Active	5.27%	41.6%	27.14%	2.64 µM	12.8 µM	0.37%	0.78%	3.06%	8.67 µM	93.46%	> 100 µM	2.28%	1.58 µM	0.76%	3.41%	IC50 (Jurkat): 14.2 µM; IC50 (MCF7): 11.2 µM; Activity (K562 [16]): 5.39%; Activity (K562 [17]): 27.85%; Activity (K562 [18]): 37.38%; Activity (K562 [19]): inactive; Activity (K562 [20]): 91.39%; IC50 (Raji): 8.69 µM; Activity (K562 [21]): 25.02%
COc1ccc(/C=C/C(=O)O[C@H]2C[C@@]3(C=CC(=O)O3)O[C@@H]2c2ccccc2)cc1	0.78%	1.11 µM	3.15%	36.83%	Active	11.61%	30.72%	42.64%	> 100 µM	3.64 µM	0.96%	4.41%	1.35%	6.37 µM	80.32%	> 100 µM	15.35%	23.1 µM	3.58%	1.57%	IC50 (Jurkat): 21.1 µM; IC50 (MCF7): 2.22 µM; Activity (K562 [16]): 14.31%; Activity (K562 [17]): 25.07%; Activity (K562 [18]): 26.37%; Activity (K562 [19]): inactive; Activity (K562 [20]): 65.19%; IC50 (Raji): 99.8 µM; Activity (K562 [21]): 22.36%
O=C1C=C[C@]2(C[C@H](OC(=O)/C=C/c3ccc(F)cc3)[C@H](c3ccccc3)O2)O1	0.23%	9.05 µM	3.78%	31.52%	Active	60.46%	23.2%	37.11%	1.02 µM	12 µM	0.36%	2.62%	4.05%	12 µM	13.78%	> 100 µM	85.69%	1.21 µM	1.7%	14.87%	IC50 (Jurkat): 15.4 µM; IC50 (MCF7): 15.6 µM; Activity (K562 [16]): 83.24%; Activity (K562 [17]): 24.82%; Activity (K562 [18]): 19.29%; Activity (K562 [19]): Active; Activity (K562 [20]): 2.45%; IC50 (Raji): 17.3 µM; Activity (K562 [21]): 29.05%
O=C1C=C[C@]2(C[C@H](OC(=O)/C=C/c3ccc([N+](=O)[O-])cc3)[C@H](c3ccccc3)O2)O1	0.68%	14.3 µM	0.64%	27.16%	Active	15.89%	30.42%	29.17%	4.48 µM	11.5 µM	3.37%	3.87%	18.7%	4.32 µM	13.94%	> 100 µM	81.97%	3.12 µM	0.78%	20.43%	IC50 (Jurkat): 10.2 µM; IC50 (MCF7): 7.55 µM; Activity (K562 [16]): 78.82%; Activity (K562 [17]): 19.98%; Activity (K562 [18]): 27.84%; Activity (K562 [19]): Active; Activity (K562 [20]): 2.81%; IC50 (Raji): 11.8 µM; Activity (K562 [21]): 18.29%
